Most compounds without a hit are left out; they make up all but 1.6% or so of the library.
Scp-1 inhibitor – blocks human Scp-1 phosphatase activity | inhibition, % at 20 µM | actives 0.88% (n = 340,000) | Q9GZU7 | Recombinant Scp1, phosphopeptide, malachite green phosphate absorbance;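 active = inhibition above about 50% at 20 µM, limit read from the data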;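 note: plate controls were DMSO wells with enzyme for no effect and wells lacking enzyme for full effect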
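Test system: SCP-1 phosphatase catalytic domain, residues 76-261; measured by: colorimetric phosphate reagent with accelerator and stabiliser, absorbance at 630 nm; timing: enzyme reaction 45 min at room temperature, colour 5 min, stabilisation 30 min; also added: Phosphorylated 17-residue peptide substrate; compound dosing: one concentration, 20 µM, with 1.0% DMSO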
F508del corr – CFTR F508del correction in bronchial cells; activity (quench increase), % at 7.58 µM; actives 0.36% (n = 350,000); AID 720511; CFBE cells, YFP halide quenching; stimulated with forskolin plus potentiator P3; % fluorescence drop versus neutral controls;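 active = mean added fluorescence quench of at least 8% versus neutral control, with both replicates also reaching 8%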;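 note: cells transiently co-express mutant CFTR-F508del with the halide-sensitive YFP; corrector assay measuring rescue of mutant channel to the surface after 24 h compound exposure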
SUMO1-SIM PPI – modulators of human SUMO1-mediated protein-protein interactions; P63165; SUMO1 binding to a labelled peptide, TR-FRET, 1 h; inhibition, % at 20 µM; actives 0.33% (n = 360,000); AID 602429; in the data active = inhibition above about 37%
DNMT1 block – inhibitors of human DNMT1; P26358; DNMT1 molecular beacon, Hinp1I cleavage, fluorescence; AID 588458; inhibition (reported as % activation of signal), % at 10 µM; actives 0.83% (n = 360,000); in the data active = inhibition above about 50%
Target sequence (P26358 504-1616 limits assumed): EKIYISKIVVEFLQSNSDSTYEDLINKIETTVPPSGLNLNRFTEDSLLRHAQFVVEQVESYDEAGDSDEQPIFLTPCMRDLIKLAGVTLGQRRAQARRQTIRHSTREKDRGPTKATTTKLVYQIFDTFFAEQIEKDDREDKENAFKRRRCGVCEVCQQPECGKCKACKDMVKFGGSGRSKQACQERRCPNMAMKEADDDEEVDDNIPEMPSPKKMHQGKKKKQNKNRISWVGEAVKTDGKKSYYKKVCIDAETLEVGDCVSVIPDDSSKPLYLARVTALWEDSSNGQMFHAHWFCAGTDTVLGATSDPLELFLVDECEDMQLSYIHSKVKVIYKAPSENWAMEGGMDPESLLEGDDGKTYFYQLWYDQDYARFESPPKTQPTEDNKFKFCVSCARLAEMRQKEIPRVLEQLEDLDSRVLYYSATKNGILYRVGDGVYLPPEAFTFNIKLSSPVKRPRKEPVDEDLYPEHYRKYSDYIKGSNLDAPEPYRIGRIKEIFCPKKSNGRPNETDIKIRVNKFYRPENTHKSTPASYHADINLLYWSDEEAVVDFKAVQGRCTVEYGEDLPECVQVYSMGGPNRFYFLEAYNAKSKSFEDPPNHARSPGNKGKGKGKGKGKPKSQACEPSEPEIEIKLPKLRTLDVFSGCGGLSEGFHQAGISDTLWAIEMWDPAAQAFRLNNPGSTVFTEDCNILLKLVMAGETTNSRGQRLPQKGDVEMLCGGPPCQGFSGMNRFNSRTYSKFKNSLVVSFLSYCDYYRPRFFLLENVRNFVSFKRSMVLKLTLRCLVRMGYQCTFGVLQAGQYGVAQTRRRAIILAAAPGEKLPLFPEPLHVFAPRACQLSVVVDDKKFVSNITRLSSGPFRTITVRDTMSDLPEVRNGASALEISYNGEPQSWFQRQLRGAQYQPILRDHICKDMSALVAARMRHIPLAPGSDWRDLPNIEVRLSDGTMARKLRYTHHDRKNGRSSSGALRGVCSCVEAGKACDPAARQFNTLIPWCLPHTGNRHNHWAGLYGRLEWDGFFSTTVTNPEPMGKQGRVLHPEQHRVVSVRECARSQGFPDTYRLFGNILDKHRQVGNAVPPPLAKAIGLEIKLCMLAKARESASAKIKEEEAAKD
LMPTP inh – LMPTP (human) inhibition | P24666 | recombinant LMPTP-A, OMFP fluorogenic substrate, fluorescence intensity | inhibition, % at 20 µM | actives 0.22% (n = 360,000) | AID 651560;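 active = compounds that cut the enzyme signal by at least half of the control window in the single-dose screen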;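 note: plate controls were DMSO wells with enzyme plus substrate for no effect and substrate without enzyme for full effect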
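Material: LMPTP-A; amount: 0.625 nM enzyme; doses: single 20 µM dose; times: reaction 50 min, room temperature, dark; technique: fluorescence intensity of OMFP turnover product; benchmarks: no-enzyme and uninhibited controls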
STEP inh – blocks human striatal-enriched tyrosine phosphatase; P54829; recombinant STEP, OMFP fluorogenic substrate, fluorescence; inhibition, % at 20 µM; actives 0.25% (n = 360,000); AID 588621;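 active = inhibition at 20 µM, scaled per plate between control wells, above about 37%, limit read from the data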;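 note: 0% = DMSO with enzyme and substrate and 100% = substrate only without enzyme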
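Assay system: isolated STEP enzyme. Buffer or medium: pH 6.0 Bis-Tris with DTT and Tween 20. Also added: fluorogenic phosphatase substrate OMFP at 25 µM final. Dosing: 20 µM, 1% DMSO. Timing: 20 min reaction, room temperature, in the dark. Measured by: fluorescence intensity, excitation 480 nm, emission 540 nm. Evaluation: normalized % inhibition.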
Scp-1 conf – Scp-1 (human) inhibition, single-dose confirmed | actives 61% (n = 2,500) | inhibition, % at 20 µM | AID 540281 | shares compounds with Scp-1 inhibitor | recombinant SCP-1 catalytic domain, phosphate release, malachite green absorbance;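 note: plate controls were DMSO with enzyme for no effect and buffer wells lacking enzyme for full effect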
MG interference – interferes with malachite green readout, flagging false Scp-1 hits | shares compounds with Scp-1 inhibitor | Colorimetric interference counterscreen, malachite green absorbance 630 nm | apparent inhibition (interference), % at 20 µM | 2,500 tested, under 10 active;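 note: compounds added after enzyme reaction finished so only phosphate colour detection is probed; plate controls were DMSO wells with completed Scp-1 reaction for no effect and substrate wells lacking enzyme for full effect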
Scp1 DSF – binds human Scp-1, shifting its melting temperature | shares compounds with Scp-1 inhibitor | Recombinant SCP1, Sypro Orange thermal shift Tm | thermal shift relative to vanadate control, % at 40 µM | actives 25% (n = 1,500);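 active = substances whose mean melting-temperature shift, as a percentage of the reference inhibitor's shift, reaches about 5.3%, limit read from the data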;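 note: 0% = Tm of DMSO wells and 100% = Tm with sodium orthovanadate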
DNMT1 confirm – DNMT1 inhibition confirmation, single concentration | shares compounds with DNMT1 block | DNMT1 molecular beacon HinP1I cleavage, fluorescence | inhibition, % at 10 µM | actives 8% (n = 2,300) | AID 602385;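 active = average inhibition of at least 30% in the single-concentration confirmation test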
Beacon interf – beacon fluorescence artifact counter-screen | shares compounds with DNMT1 block | DNMT1 molecular beacon spectral interference counterscreen, fluorescence 485/520 | activation (fluorescence interference), % at 10 µM | actives 1% (n = 2,300) | AID 602387;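 active = activation of at least 30% at 10 µM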;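 note: DNMT1 catalytic domain with a HinP1I cleavage step and a FAM/dabcyl DNA beacon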
Numbers without * were called inactive; nt = not tested or not shown.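 Rule for the calls, unless noted: active = inhibition of at least 30% at 20 µM; inactive = the rest.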

SMILES	Scp-1 inhibitor	F508del corr	SUMO1-SIM PPI	DNMT1 block	LMPTP inh	STEP inh	Scp-1 conf	MG interference	Scp1 DSF	DNMT1 confirm	Beacon interf
O=S(=O)(N[C@@H]1CC[C@H](CCn2cc(C3CC3)nn2)O[C@@H]1CO)c1ccc(Cl)cc1	nt	-1	nt	nt	nt	nt	nt	nt	nt	nt	nt
COc1ccc(-c2nnc(SCC(=O)NCc3ccco3)n2C)cc1	-8	nt	2	4	0	0	nt	nt	nt	nt	nt
Cc1ccc(NC(=O)CN(C)C(=O)c2cc(-c3ccco3)nc3ccccc23)cc1	76*	-2	12	75*	25	4	68*	-13	6.2*	11	5
Cc1cc2oc(C(=O)NCCc3ccc(S(N)(=O)=O)cc3)c(C)c2cc1C	85*	12*	3	79*	50*	8	71*	-16	-11	3	2
COc1cc(/C=N/N=C(N)N)ccc1OCc1ccc(Cl)cc1	-1	-1	-13	-3	2	7	nt	nt	nt	nt	nt
CSc1nnc(-c2ccccc2)n1N	-8	nt	-7	2	-2	-8	nt	nt	nt	nt	nt
COc1ccc(NC(=O)COC(=O)c2ccc(S(=O)(=O)N3CC(C)CC(C)C3)cc2)cc1OC (stereo not drawn)	nt	0	11	20	2	0	nt	nt	nt	nt	nt
N#Cc1ccccc1CN1C(=O)S/C(=C/c2cccn2-c2ccc(C(=O)O)cc2)C1=O	92*	nt	-13	106*	14	12	63*	-21	-3	4	1
Cc1ccc(S(=O)(=O)NCC[C@@H]2CC[C@@H](NC(=O)CC3CC3)[C@@H](CO)O2)cc1	nt	0	nt	nt	nt	nt	nt	nt	nt	nt	nt
CCOC(=O)C1=C(O)/C(=C\c2ccc(CNC(=O)C(=O)Nc3ccccc3)o2)N=C1C	97*	nt	32	101*	37	8	62*	-13	6.2*	6	0
N#Cc1c(-c2ccco2)cc(-c2ccccc2)[nH]c1=O	9	1	18	42	8	2	nt	nt	nt	nt	nt
COc1ccc2c(c1)c(=O)oc1cc(OCC(=O)N3CCc4ccccc4C3)ccc12	81*	nt	24	105*	62*	27	68*	-19	-6	17	-2
CN(CC(=O)Nc1ccc(F)cc1)C(=O)c1cc(-c2ccco2)nc2ccccc12	70*	1	3	84*	28	3	62*	-13	8.9*	9	4
CC1=CCC(C(=O)O)C(C(=O)NC2CCCCC2)C1 (stereo not drawn)	100*	0	51*	79*	1	22	75*	-7	-23	0	2
N=C1/C(=C\c2ccc(Br)o2)C(=O)N=C2SC(CC(=O)N3CCCCC3)=NN12	80*	-2	46*	94*	34	18	48*	-11	12*	15	6
CC(CNc1ccccc1O)C(=O)O (stereo not drawn)	73*	-2	-3	64*	-1	-1	43*	-17	-3	2	0
CO[C@@H]1CN(C)C(=O)c2ccc(NC(=O)C3CCC3)cc2OC[C@@H](C)N(C)C[C@@H]1C	nt	3	nt	nt	nt	nt	nt	nt	nt	nt	nt
C[C@@H]1CN([C@@H](C)CO)C(=O)Cc2cc(NC(=O)Cc3ccccc3)ccc2O[C@H]1CN(C)C(=O)Nc1ccc2c(c1)OCO2	nt	2	nt	nt	nt	nt	nt	nt	nt	nt	nt
